# Compound activity (PubChem)
# MrgX1 allo act – human MrgX1 positive allosteric modulation, primary screen; Q96LB2; MrgX1-HEK293, Fluo-4 calcium flux, FDSS; active compounds read high; B-score at 10 µM; actives 0.63% (n = 310,000); AID 588675;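 active = plate-corrected calcium response at least 3 library SD above typical, normal starting fluorescence, not activating the receptor alone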;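 also: compound read alongside a low EC10 to EC30 dose of BAM8-22 agonist; peak minus trough fluorescence over baseline measured at the second addition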
# Target sequence (Q96LB2 whole entry, looked up): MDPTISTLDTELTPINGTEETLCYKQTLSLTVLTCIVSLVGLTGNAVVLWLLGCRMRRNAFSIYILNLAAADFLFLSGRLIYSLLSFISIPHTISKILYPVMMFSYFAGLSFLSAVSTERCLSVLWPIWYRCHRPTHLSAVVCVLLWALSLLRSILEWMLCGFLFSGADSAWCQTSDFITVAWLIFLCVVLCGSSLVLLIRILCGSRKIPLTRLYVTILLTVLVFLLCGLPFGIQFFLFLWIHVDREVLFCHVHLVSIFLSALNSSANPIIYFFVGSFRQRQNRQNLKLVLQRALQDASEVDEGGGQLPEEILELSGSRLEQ
# MrgX1 ag – activates human MrgX1 receptor signaling | Q96LB2 | B-score at 10 µM | AID 588627 | MrgX1-HEK293 cells, Fluo-4 calcium fluorescence, agonist mode; active compounds read high | actives 0.44% (n = 310,000);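 active = calcium response B-score plate-corrected fluorescence ratio at least 3 library SD, with starting fluorescence B-score inside 5 SD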
#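 System – MrgX1-expressing HEK293 cells · Incubation – cells plated overnight, dye loaded 0.5 h 37 °C, 0.5 h room temperature · Technique – kinetic Fluo-4 NW fluorescence of intracellular calcium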
# RGS4 block – inhibitors of human RGS4; actives 0.45% (n = 310,000); B-score at 10 µM; AID 463165; HEK293 M3R/RGS4 inducible, Fluo-4 calcium flux; active compounds read high; triggered by carbachol at its EC20; P49798;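 active = B-score, a plate-corrected calcium signal, over three deviations above library mean, with baseline fluorescence within five deviations of library mean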;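 also: RGS4 expression induced by doxycycline in cells with stable M3 receptor; B-score is computed from the integrated fluorescence ratio over baseline after carbachol; higher B-score means a larger calcium signal and so more RGS4 inhibition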
# Target sequence (P49798 whole entry, looked up): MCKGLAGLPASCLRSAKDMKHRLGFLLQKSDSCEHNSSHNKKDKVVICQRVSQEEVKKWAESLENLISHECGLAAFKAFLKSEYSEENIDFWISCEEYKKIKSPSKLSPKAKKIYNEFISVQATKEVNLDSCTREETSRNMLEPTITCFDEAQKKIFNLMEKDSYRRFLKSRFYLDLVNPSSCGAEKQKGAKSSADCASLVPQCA
# RGS4 act – RGS4 potentiation or activation | HEK293 M3R/inducible RGS4, carbachol calcium flux Fluo4; active compounds read low | B-score at 10 µM | actives 0.92% (n = 310,000) | AID 463111;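 active = B-score of the integrated calcium signal more than 4 SD below the library mean, with starting fluorescence not abnormally high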;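 also: negative B-score means reduced calcium response which marks RGS4 activation or potentiation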
#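 Detection: kinetic calcium fluorescence imaging with Fluo4-AM dye, 2 µM / Material: HEK293 cells with stable M3R and inducible RGS4 / Schedule: recording 10 s baseline at 1 Hz, 100 s post-agonist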
# MrgX1 antag – antagonists of human MrgX1 receptor; Q96LB2; MRGX1-HEK293 calcium flux, Fluo-4, BAM8-22 antagonism; active compounds read low; B-score at 10 µM; actives 1.3% (n = 310,000);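 active = calcium-response B-score plate-corrected more than 3 library SD below zero, starting fluorescence within 5 deviations, no agonist response on first addition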;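 also: peak minus trough fluorescence over baseline after final BAM8-22 challenge near maximal dose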
# * = called active by the depositor; i = inactive; nt = no result shown. In the library only some 3.5% were active in any assay of this set; here they are far more common.
SMILES,MrgX1 allo act,MrgX1 ag,RGS4 block,RGS4 act,MrgX1 antag
CN(Cc1ccc(F)cc1)C(=O)c1sccc1-c1ccccc1,i,i,i,-7.2*,i
O=C(COC(=O)c1ccc(Cl)c(S(=O)(=O)N2CCCCC2)c1)NCC1CCCO1 (stereo not given),i,i,i,i,i
CCOC1=C/C(=C/c2c(N)n3nc(CC(=O)N4CCCCC4)sc3nc2=O)C=CC1=O,i,i,i,i,i
CCOCCCNc1nc2c(C)cccn2c(=O)c1/C=C1\SC(=S)N(CC(C)C)C1=O,i,i,i,i,-6.8*
COc1cc(OC)c(S(=O)(=O)Nc2ccc(C(=O)O)cc2)cc1S(=O)(=O)Nc1ccc(C(=O)O)cc1,i,i,i,i,i
CC(C)c1ccc(OCC(=O)NNC(=S)NC(=O)c2ccco2)c(Br)c1,i,i,i,-9.5*,i
O=C(O)c1c2c(nc3ccccc13)/C(=C/c1cccc([N+](=O)[O-])c1)CCC2,18*,i,i,i,i
COc1ccc(C2CC(c3ccccc3)Nc3nc(NC(=O)c4ccco4)nn32)cc1 (stereo not given),i,i,i,i,i
Cc1ccc(-c2nnn(CC(=O)N(c3cccc(F)c3)C(C(=O)NC3CCCC3)c3ccco3)n2)o1 (stereo not given),i,i,i,i,-6.6*
CCc1ccc(CN2CCC(Oc3ccc(C(=O)N4CCCCC4)cc3)CC2)cc1,i,i,i,-7.2*,i
Cc1ccc(NNC(=O)c2ccno2)cc1C,i,i,i,-7.5*,i
O=S(=O)(Nc1ccc2c(c1)OCCO2)c1cccs1,i,i,i,i,-4.6*
COc1cccc(Oc2cn[nH]c2-c2ccc(OCC(=O)NN)cc2O)c1,i,i,i,i,i
COc1ccc(Cc2nc3ccc(C(=O)NC(C)c4cn(C)nc4C)cc3o2)cc1 (stereo not given),i,i,i,i,i
C#CCOCCOCCOCCNc1nc(N2CCN(C(=O)CCCCCCCCCCNC(=O)[C@H](CCCCN)n3cc(C)nn3)CC2)nc(N2CCN(C(=O)CCCCCCCCCCNC(=O)[C@@H]([C@H](C)CC)n3cc(CCCCCN)nn3)CC2)n1,i,120*,nt,nt,i
Cc1ccccc1/C=C/c1nc2ccccc2c(=O)n1Cc1ccccc1,i,i,i,-7.4*,i
O=C(COC(=O)/C=C/c1ccccc1[N+](=O)[O-])NCC(F)(F)F,i,i,i,i,-4.9*
O=C(COC(=O)[C@@H]1CCCN1S(=O)(=O)c1ccccc1F)Nc1ccc(OC(F)F)cc1,i,i,i,i,i
CN(C)c1ccc(/C=C/c2cc[n+](C)cc2)cc1,i,37*,i,i,i
Cc1ccc(NC(=O)COC(=O)/C=C/c2c(C)nn(-c3ccc(F)cc3)c2Cl)cc1F,i,i,i,i,-5.4*
Cc1ccc(Cn2ncc3c(N4CCN(c5ccc(C)cc5)CC4)ncnc32)cc1,i,i,i,i,i
COc1ccc(Cl)cc1N1C(=O)CC(Sc2ccccc2N)C1=O (stereo not given),i,i,i,i,i
COc1ccc(NC(=O)CCSCCc2ccccn2)cc1OC,i,i,i,i,i
Cc1ccc(S(=O)(=O)N2CCCCC2)cc1NC(=O)COC(=O)C1=COCCO1,i,i,i,i,i
CN1[C@@H]2CC(OC(=O)[C@H](CO)c3ccccc3)C[C@H]1[C@@H]1O[C@@H]12 (stereo not given in full),i,i,i,-7.1*,i
SMILES,MrgX1 allo act,MrgX1 ag,RGS4 block,RGS4 act,MrgX1 antag
C=C1C(=O)C=C2CN(C(=O)c3ccccc3)[C@@](Cc3ccc(F)cc3)(C(=O)OC)[C@@H]12,i,47*,15*,i,i
CCC(=O)Oc1ccc(C/C(=N\O)c2ccc(O)cc2O)o1,i,i,i,i,-4.6*
O=C(c1ccco1)N1CCN(C(=O)N2CCCCC2)CC1,i,i,i,i,i
O=C(CCl)N(c1ccccc1)C1CCCCC1,i,i,i,-7*,i
N#C/C(=C\c1ccc(OCCN2CCOCC2)cc1)C(=O)Nc1ccc(S(N)(=O)=O)cc1,i,i,i,i,i
Cc1ccccc1C(=O)NNC(=O)c1ccc(F)cc1,i,i,i,i,-7.1*
O=C(/C=C/c1cccc(F)c1)Nc1nccs1,i,i,i,i,-6.3*
O=C(O)/C(=C\c1ccc(Cl)cc1)c1ccc(F)cc1,i,i,i,i,i
Cc1ccc(S(=O)(=O)N2CCOCC2)cc1NC(=O)COC(=O)CNC(=O)c1ccc(Cl)cc1Cl,i,i,i,i,i
S=C(Nc1ccccc1Cl)Nc1ccc(Cl)cc1Cl,i,i,i,i,i
C/C(=N\NC(=O)c1cccc(Br)c1)c1cccnc1,i,i,i,i,i
C/C(=N/N=C(/N)SCc1ccccc1)C(C)(C)C,9.9*,i,i,i,i
Cc1ccc(S(=O)(=O)NNC(=O)NC23CC4CC(CC(C4)C2)C3)cc1,i,28*,i,i,i
CCOCCOC(=O)C(C)Oc1ccc(Oc2ncc(Cl)cc2Cl)cc1 (stereo not given),i,i,i,i,i
Cc1cc(-n2c(C)cc(C(=O)CSc3nc4ccccc4c(=O)n3Cc3ccco3)c2C)no1,i,i,i,i,-6.3*
O=C(CCC1CCCCC1)NCCN1C2=NC[C@H](Cc3ccccc3)N2C[C@H]1Cc1ccc(O)cc1,i,i,i,-8*,i
Clc1ccc(N=c2ssnc2Cl)cc1,i,i,i,i,i
CCC(C)NC(=O)CCc1c(C)nc2c(c(C)nn2-c2ccccc2)c1C (stereo not given),i,i,i,i,i
COc1ccc(CN2C(=O)c3ccccc3C(/C=N/OCc3ccc(Cl)cc3)C2=O)cc1 (stereo not given),i,38*,i,i,i
O=c1c2ccccc2nc(/C=C/c2cccc([N+](=O)[O-])c2)n1CCCO,7.2*,i,i,i,i
Cc1ccc(C(C[N+](=O)[O-])c2c(N)n(C)c(=O)n(C)c2=O)cc1 (stereo not given),i,i,i,i,i
CCOc1ccc(-c2cc(N3C(=O)Nc4ccccc4N3O)n[nH]2)cc1,i,i,i,i,-6.7*
CCCc1ccc(/C=C2\C(=O)c3ccccc3C(O)=C2C(=O)OCC)cc1,i,i,i,i,-7*
CCCn1c(N)c(N(CCOC)C(=O)c2cccc(Cl)c2)c(=O)[nH]c1=O,i,i,i,i,i
